Reference: ChEMBL document CHEMBL2380256, “Discovery of novel Jak2-Stat pathway inhibitors with extended residence time on target” (Bioorg Med Chem Lett, 2013)
Calls of active or inactive are those of the source. No cut-off for these calls is given here.

Columns and labels:
Mus musculus [1] = test: In vivo inhibition of JAK2 TEL domain (unknown origin) transfected in mouse Ba/F3 cells allografted in nude mouse assessed as inhibition of STAT5 phosphorylation at 5 mg/kg, po qd measured at 8 hrs relative to vehicle-treated control; format: functional; conditions: BaF3, 8 h
Outline: (§1)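 Female nude mice implanted intravenously with Ba/F3 TEL-JAK2 cells on day 0 and given a single oral dose on day 10. pStat5 was measured at the stated times post-dose. % inhibition was scaled between vehicle and a control inhibitor as maximum and minimum, with n = 3 per dose and time point, reported as mean ±SD.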

[2] = molecular target: T1, Tyrosine-protein kinase JAK2 (Homo sapiens, UniProt O60674); test: Inhibition of JAK2 (unknown origin) using biotinylated TYK2 peptide as substrate after 60 mins
Target sequence in this assay (O60674 whole entry): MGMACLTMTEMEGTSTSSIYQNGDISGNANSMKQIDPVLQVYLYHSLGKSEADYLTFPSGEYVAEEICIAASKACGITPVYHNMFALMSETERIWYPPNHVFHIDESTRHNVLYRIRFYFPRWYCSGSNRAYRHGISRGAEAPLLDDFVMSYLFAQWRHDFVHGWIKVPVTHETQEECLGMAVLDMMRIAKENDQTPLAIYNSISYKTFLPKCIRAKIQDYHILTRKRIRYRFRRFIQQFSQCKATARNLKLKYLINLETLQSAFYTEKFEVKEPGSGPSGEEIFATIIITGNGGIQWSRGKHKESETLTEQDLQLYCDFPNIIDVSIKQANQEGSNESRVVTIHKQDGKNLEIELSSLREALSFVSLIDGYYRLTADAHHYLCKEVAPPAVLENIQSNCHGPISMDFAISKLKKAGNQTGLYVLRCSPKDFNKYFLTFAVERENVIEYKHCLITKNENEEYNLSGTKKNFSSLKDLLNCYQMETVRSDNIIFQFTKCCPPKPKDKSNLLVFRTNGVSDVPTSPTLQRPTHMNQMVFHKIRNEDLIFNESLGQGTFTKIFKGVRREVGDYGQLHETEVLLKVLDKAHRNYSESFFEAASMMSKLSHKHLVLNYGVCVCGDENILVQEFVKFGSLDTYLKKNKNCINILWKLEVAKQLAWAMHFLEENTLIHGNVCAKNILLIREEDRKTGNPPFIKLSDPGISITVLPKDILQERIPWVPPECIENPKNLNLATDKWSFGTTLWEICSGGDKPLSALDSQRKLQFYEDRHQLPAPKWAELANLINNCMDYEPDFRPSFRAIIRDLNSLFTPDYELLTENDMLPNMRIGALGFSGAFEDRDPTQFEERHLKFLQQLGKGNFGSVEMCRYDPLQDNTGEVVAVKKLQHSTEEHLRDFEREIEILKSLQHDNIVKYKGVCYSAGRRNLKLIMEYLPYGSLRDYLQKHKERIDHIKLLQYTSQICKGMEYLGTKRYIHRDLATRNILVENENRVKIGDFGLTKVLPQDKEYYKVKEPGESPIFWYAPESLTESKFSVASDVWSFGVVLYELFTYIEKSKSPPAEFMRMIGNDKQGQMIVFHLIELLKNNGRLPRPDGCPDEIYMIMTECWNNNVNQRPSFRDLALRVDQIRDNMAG

[3] = Growth inhibition of human UKE1 cells harboring JAK2 V617F mutant after 2 days by [3H]-thymidine incorporation assay; format: functional
[4] = AUC in Han Wistar rat at 10 mg/kg, po and 3 mg/kg, iv; format: ADME, organism-based; conditions: plasma
Outline: (§2)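 Single-dose PK: female CD-1 mice and male Han Wistar rats, 10 mg/kg po in 0.1% HPMC and 3 mg/kg iv in DMA/PEG/saline 40/40/20.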

[5] = Growth inhibition of mouse BA/F3 cells transfected with JAK2 TEL domain after 24 hrs by Alamar Blue assay; format: functional; conditions: BaF3, 24 h
[6] = Total plasma concentration in nude mouse allografted with mouse Ba/F3 cells expressing JAK2 TEL domain at 5 mg/kg, po qd measured at 6 hrs; format: ADME, organism-based, BaF3; design: dose 5 mg/kg, route oral
Outline: (§3)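 Female nude mice implanted intravenously with Ba/F3 TEL-JAK2 cells on day 0 and dosed orally on day 10. Total plasma drug concentration was measured at the stated times post-dose, averaged over n = 3 per dose and time point.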

[7] = Clearance in Han Wistar rat at 10 mg/kg, po and 3 mg/kg, iv; format: ADME, organism-based; conditions: in vivo; outline: as §2
[8] = Fraction unbound in nude mouse plasma allografted with mouse Ba/F3 cells expressing JAK2 TEL domain at 5 to 10 mg/kg, po qd after 6 hrs; format: ADME, organism-based, BaF3; design: dose 5-10 mg/kg, route oral
[9] = Growth inhibition of mouse BA/F3 cells transfected with JAK3 TEL domain after 24 hrs by Alamar Blue assay; format: functional, cell-based; conditions: BaF3, 24 h, read-out: GI50
Mus musculus [10] = test: In vivo inhibition of JAK2 TEL domain (unknown origin) transfected in mouse Ba/F3 cells allografted in nude mouse assessed as inhibition of STAT5 phosphorylation at 10 mg/kg, po qd after 6 hrs relative to vehicle-treated control; format: functional; conditions: BaF3, 6 h; outline: as §1
SET-2 = test: Growth inhibition of human SET2 harboring JAK2 V617F mutant after 24 hrs by Alamar Blue assay; format: functional; conditions: SET-2, 24 h
[11] = molecular target: T2, Tyrosine-protein kinase JAK3 (Homo sapiens, UniProt P52333); test: Inhibition of JAK3 TEL domain (unknown origin) transfected in mouse Ba/F3 cells; format: cell-based, BaF3
T2 sequence (P52333 whole entry): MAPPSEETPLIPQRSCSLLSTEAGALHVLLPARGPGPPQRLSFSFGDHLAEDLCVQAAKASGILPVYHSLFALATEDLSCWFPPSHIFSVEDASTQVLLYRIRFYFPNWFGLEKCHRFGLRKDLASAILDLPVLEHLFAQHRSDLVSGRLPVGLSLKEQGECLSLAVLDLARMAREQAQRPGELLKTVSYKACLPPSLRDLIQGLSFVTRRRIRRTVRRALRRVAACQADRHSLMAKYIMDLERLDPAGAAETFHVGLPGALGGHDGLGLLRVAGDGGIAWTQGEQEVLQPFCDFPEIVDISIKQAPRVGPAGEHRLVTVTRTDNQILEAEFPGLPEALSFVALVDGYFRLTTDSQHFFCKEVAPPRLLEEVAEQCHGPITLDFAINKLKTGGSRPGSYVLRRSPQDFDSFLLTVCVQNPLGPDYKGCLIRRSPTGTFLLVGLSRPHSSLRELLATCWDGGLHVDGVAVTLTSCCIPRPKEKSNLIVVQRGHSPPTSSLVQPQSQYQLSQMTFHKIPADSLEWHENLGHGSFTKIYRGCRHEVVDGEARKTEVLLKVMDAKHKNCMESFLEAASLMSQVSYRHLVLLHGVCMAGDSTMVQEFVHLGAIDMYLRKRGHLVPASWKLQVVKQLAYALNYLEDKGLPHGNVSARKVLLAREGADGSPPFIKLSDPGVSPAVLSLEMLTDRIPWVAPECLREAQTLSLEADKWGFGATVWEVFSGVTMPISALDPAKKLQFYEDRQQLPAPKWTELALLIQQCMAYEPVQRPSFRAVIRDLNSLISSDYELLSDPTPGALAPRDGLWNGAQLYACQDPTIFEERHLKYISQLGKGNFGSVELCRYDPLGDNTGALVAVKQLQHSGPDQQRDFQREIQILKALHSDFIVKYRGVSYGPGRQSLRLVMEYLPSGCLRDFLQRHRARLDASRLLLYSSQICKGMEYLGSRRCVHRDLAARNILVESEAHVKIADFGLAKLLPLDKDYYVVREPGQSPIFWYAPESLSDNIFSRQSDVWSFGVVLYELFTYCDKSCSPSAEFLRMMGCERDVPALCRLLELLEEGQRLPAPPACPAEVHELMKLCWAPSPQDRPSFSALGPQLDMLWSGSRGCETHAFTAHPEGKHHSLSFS

Mus musculus [12] = test: In vivo inhibition of JAK2 TEL domain (unknown origin) transfected in mouse Ba/F3 cells allografted in nude mouse assessed as inhibition of STAT5 phosphorylation at 5 mg/kg, po qd after 6 hrs; format: functional, organism-based; design: dose 5 mg/kg; conditions: BaF3; outline: as §1
[13] = molecular target: T1, Tyrosine-protein kinase JAK2; test: Inhibition of JAK2 TEL domain (unknown origin) transfected in mouse Ba/F3 cells; format: cell-based; conditions: baf3
Target sequence in this assay (O60674 whole entry, looked up): as the sequence (O60674 whole entry) above

[14] = Total plasma concentration in nude mouse allografted with mouse Ba/F3 cells expressing JAK2 TEL domain at 5 mg/kg, po qd measured at 2 hrs; format: ADME, organism-based, BaF3; design: dose 5 mg/kg, route oral; outline: as §3
[15] = Clearance in CD1 mouse at 10 mg/kg, po and 3 mg/kg, iv; format: ADME, organism-based; conditions: in vivo; outline: as §2
[16] = Total plasma concentration in nude mouse allografted with mouse Ba/F3 cells expressing JAK2 TEL domain at 10 mg/kg, po qd measured at 6 hrs; format: ADME, organism-based, BaF3; design: dose 10 mg/kg, route oral; outline: as §3
[17] = Total plasma concentration in nude mouse allografted with mouse Ba/F3 cells expressing JAK2 TEL domain at 10 mg/kg, po qd measured at 2 hrs; format: ADME, organism-based, BaF3; design: dose 10 mg/kg, route oral; outline: as §3
[18] = Volume of distribution at steady state in Han Wistar rat at 10 mg/kg, po and 3 mg/kg, iv; format: ADME, organism-based; conditions: in vivo, read-out: Vdss
Mus musculus [19] = test: In vivo inhibition of JAK2 TEL domain (unknown origin) transfected in mouse Ba/F3 cells allografted in nude mouse assessed as inhibition of STAT5 phosphorylation at 10 mg/kg, po qd measured at 8 hrs relative to vehicle-treated control; format: functional; conditions: BaF3, 8 h; outline: as §1
[20] = Volume of distribution at steady state in beagle dog at 5 mg/kg, po and 2.5 mg/kg, iv; format: ADME, organism-based, Canis lupus familiaris; conditions: in vivo, read-out: Vdss
Outline: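 Male Beagle dogs. Oral 5 mg/kg in 0.1% HPMC; intravenous 2.5 mg/kg in HP-β-CD.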

Hepatocyte = test: Metabolic stability in human hepatocytes measured per 10^6 cells; format: ADME, cell-based
[21] = Total plasma concentration in nude mouse allografted with mouse Ba/F3 cells expressing JAK2 TEL domain at 5 mg/kg, po qd measured at 8 hrs; format: ADME, organism-based, BaF3; design: dose 5 mg/kg, route oral; outline: as §3
[22] = Oral bioavailability in CD1 mouse at 10 mg/kg; format: ADME, organism-based; conditions: in vivo
Outline: (§4)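 Oral bioavailability in female CD-1 mice and male Han Wistar rats: 10 mg/kg po (0.1% HPMC) versus 3 mg/kg iv (DMA/PEG/saline 40/40/20). %F = (AUCpo × DoseIV)/(AUCIV × Dosepo) × 100.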

[23] = Total plasma concentration in nude mouse allografted with mouse Ba/F3 cells expressing JAK2 TEL domain at 10 mg/kg, po qd measured at 8 hrs; format: ADME, organism-based, BaF3; design: dose 10 mg/kg, route oral; outline: as §3
[24] = Oral bioavailability in Han Wistar rat at 10 mg/kg; format: ADME, organism-based; conditions: in vivo; outline: as §4
[25] = molecular target: T2, Tyrosine-protein kinase JAK3; test: Inhibition of JAK3 (unknown origin) using biotinylated poly-EY peptide as substrate after 60 mins by HTRF assay
[26] = molecular target: T1, Tyrosine-protein kinase JAK2; test: Competitive inhibition of JAK2 (unknown origin)
Target sequence in this assay (O60674 whole entry): as the sequence (O60674 whole entry) above

[27] = AUC in CD1 mouse at 10 mg/kg, po and 3 mg/kg, iv; format: ADME, organism-based; conditions: plasma; outline: as §2
[28] = Clearance in beagle dog at 5 mg/kg, po and […] mg/kg, iv; format: ADME, organism-based, Canis lupus familiaris; conditions: in vivo, 2.5 mg/kg
[29] = Volume of distribution at steady state in CD1 mouse at 10 mg/kg, po and 3 mg/kg, iv; format: ADME, organism-based; conditions: in vivo, read-out: Vdss; outline: as §2
Homo sapiens = organism: Homo sapiens; test: Selectivity ratio of IC50 for JAK3 (unknown origin) to IC50 for JAK2 (unknown origin)
Outline: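 Jak2 and Jak3 enzyme IC50s determined at 5 mM ATP; the ratio is the Jak3 IC50 divided by the Jak2 IC50.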

SMILES: Cc1cc(Nc2nc(N[C@@H](C)c3ncc(F)cc3F)c(F)c(N3CCOCC3)n2)n[nH]1
- inhibition in vivo at 5 mg/kg (Mus musculus [1]): 50%
- IC50 [2]: 0.003 µM
- GI50 [3]: 0.022 µM
- AUC [4]: 17.7 µM·h
- GI50 [5]: 0.008 µM
- concentration at 6 h [6]: 0.098 µg/mL
- clearance [7]: 0.72 L/h/kg
- fraction unbound at 6 h [8]: 0.06
- GI50 [9]: 0.3 µM
- inhibition in vivo at 10 mg/kg (Mus musculus [10]): > 80%
- GI50 (SET-2): 0.014 µM
- IC50 [11]: 0.37 µM
- inhibition (Mus musculus [12]): Active
- IC50 [13]: 0.007 µM
- concentration at 2 h [14]: 0.228 µg/mL
- clearance [15]: 1.08 L/h/kg
- concentration at 6 h [16]: 0.248 µg/mL
- concentration at 2 h [17]: 0.376 µg/mL
- Vd [18]: 3.1 L/kg
- inhibition in vivo at 10 mg/kg (Mus musculus [19]): 70%
- Vd [20]: 2.5 L/kg
- Stability (Hepatocyte): 5.2 µL/min/1e6 cells
- concentration at 8 h [21]: 0.055 µg/mL
- bioavailability [22]: 64%
- concentration at 8 h [23]: 0.123 µg/mL
- bioavailability [24]: 51%
- IC50 [25]: 0.008 µM
- Ki [26]: 0.00141 µM
- AUC [27]: 13.3 µM·h
- clearance [28]: 0.84 L/h/kg
- Vd [29]: 2.9 L/kg

SMILES: Cc1cc(Nc2nc(N[C@@H](C)c3ccc(F)cn3)c(F)c(N3CCN(C)CC3)n2)n[nH]1
- GI50 [9]: 0.38 µM
- IC50 [25]: 0.015 µM

SMILES: Cc1cc(Nc2nc(N[C@@H](C)c3ccc(F)cn3)c(F)c(N3CCOCC3)n2)n[nH]1
- IC50 [2]: 0.006 µM
- GI50 [5]: 0.019 µM
- GI50 [9]: 0.85 µM
- IC50 [25]: 0.262 µM

SMILES: Cc1cc(Nc2nc(N[C@@H](C)c3ncc(F)cn3)c(F)c(N3CCOCC3)n2)[nH]n1
- IC50 [2]: 0.003 µM
- IC50 [25]: 0.229 µM

SMILES: Cc1cc(Nc2nc(N[C@@H](C)c3ncc(F)cn3)nc(N3CCOCC3)c2F)n[nH]1
- Ratio IC50 (Homo sapiens): > 10000

SMILES: Cc1cnc(Nc2nc(N[C@@H](C)c3ncc(F)cn3)nc(N3CCOCC3)c2F)s1
- IC50 [2]: 0.025 µM
- GI50 [5]: 0.03 µM
- GI50 [9]: 4.9 µM
- IC50 [25]: > 30 µM

SMILES: Cc1cc(Nc2nc(O[C@@H](C)c3ccc(F)cn3)c(F)c(N3CCOCC3)n2)n[nH]1
- IC50 [2]: 0.004 µM
- GI50 [5]: 0.016 µM
- GI50 [9]: 0.24 µM
- IC50 [25]: 0.087 µM

SMILES: COc1cc(Nc2nc(N[C@@H](C)c3ncc(F)cn3)c(F)c(N3CCOCC3)n2)n[nH]1
- IC50 [2]: 0.037 µM
- GI50 [5]: 0.16 µM
- GI50 [9]: 9.4 µM
- IC50 [25]: 11.2 µM
